PMC7941041 (Biochemistry and Biophysics Reports, 2021)
Square brackets hold non-standard residues; d marks the D form. pS = N[C@@H](COP(=O)(O)O)C(=O)O

B1: phosphorylated stargazin peptide pStg(phos) (peptide)
peptide: Ac-RIP[pS]YRYR-NH2
SMILES: CC[C@H](C)[C@H](NC(=O)[C@H](CCCNC(=N)N)NC(C)=O)C(=O)N1CCC[C@H]1C(=O)N[C@@H](COP(=O)(O)O)C(=O)N[C@@H](Cc1ccc(O)cc1)C(=O)N[C@@H](CCCNC(=N)N)C(=O)N[C@@H](Cc1ccc(O)cc1)C(=O)N[C@@H](CCCNC(=N)N)C(N)=O

Legend:
[1] = target: T1, hArc-NL (residues 207–277) (Homo sapiens, UniProt Q7LC44); experiment: ITC analysis of peptide binding to hArc-NL; conditions: 20 mM Tris-HCl pH 7.4, 150 mM NaCl, +25 °C, one-site binding model
T1 sequence (Q7LC44 207-277): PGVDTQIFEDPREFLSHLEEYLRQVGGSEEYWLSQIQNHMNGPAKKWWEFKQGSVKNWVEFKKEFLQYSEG
Summary of the method: (§1)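 Human Arc constructs carried a cleavable His-MBP tag and were expressed in E. coli BL21 with IPTG induction at +30 °C. They were purified by Ni-NTA and size-exclusion chromatography, and TEV cleavage left an N-terminal GAMG. Peptides were N-acetylated and C-amidated. Peptide (2.5–5.0 mM) was titrated into the cell containing protein (0.25–0.5 mM).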

[2] = target: T2, hArc-CT (residues 206–396, containing both lobes) (Homo sapiens, UniProt Q7LC44); experiment: ITC analysis of peptide binding to hArc-CT; conditions: 20 mM Tris-HCl pH 7.4, 150 mM NaCl, +25 °C, one-site binding model
T2 sequence (Q7LC44 206-396): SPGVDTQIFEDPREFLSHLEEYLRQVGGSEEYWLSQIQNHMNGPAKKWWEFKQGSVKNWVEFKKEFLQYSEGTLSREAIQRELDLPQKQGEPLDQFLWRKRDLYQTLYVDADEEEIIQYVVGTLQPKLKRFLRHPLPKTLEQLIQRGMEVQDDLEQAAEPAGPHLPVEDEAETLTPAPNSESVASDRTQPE
Summary of the method: as §1

[3] = target: T3, human Arc N-lobe (hArc-NL, residues 207–277) (human, UniProt Q7LC44 207-277); experiment: ITC
T3 sequence: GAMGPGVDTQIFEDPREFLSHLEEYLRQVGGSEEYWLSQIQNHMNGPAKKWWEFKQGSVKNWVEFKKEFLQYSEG

[4] = target: T4, human Arc C-terminal domain (hArc-CT, residues 206–396, containing both lobes) (human, UniProt Q7LC44 206-396); experiment: ITC
T4 sequence: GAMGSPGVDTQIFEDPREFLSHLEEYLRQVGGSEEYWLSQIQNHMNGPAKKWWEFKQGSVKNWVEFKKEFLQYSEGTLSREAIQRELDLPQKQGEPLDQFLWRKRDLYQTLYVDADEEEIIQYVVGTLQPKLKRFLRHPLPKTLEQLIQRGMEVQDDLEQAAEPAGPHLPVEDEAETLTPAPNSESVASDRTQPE

Molecule	-TΔS [1]	ΔH [1]	-TΔS [2]	ΔH [2]	dH [3]	Kd [4]	dH [4]	Kd [3]
Ac-RIPSYRYR-NH2 [pStg(wt)]	+7.0 kcal/mol/°	-13.1 ± 0.1 kcal/mol	+6.4 kcal/mol/°	-12.0 ± 0.2 kcal/mol				
Ac-RIPSYRYRYQRRSRSSSRSTE-NH2 [pStg(long)]			+14.0 kcal/mol/°	-20.2 ± 0.2 kcal/mol				
Ac-TSPKFRSR-NH2 [GKAP-R4]	+6.6 kcal/mol/°	-10.9 ± 0.4 kcal/mol	+2.5 kcal/mol/°	-6.8 ± 0.1 kcal/mol				
Ac-TSPKFRSRNESYMRAMST-NH2 [GKAP-R4(long)]	+3.1 kcal/mol/°	-7.2 ± 0.2 kcal/mol	+2.2 kcal/mol/°	-6.8 ± 0.2 kcal/mol				
Ac-MPGCFRMR-NH2 [GKAP-R5]	+4.7 kcal/mol/°	-8.2 ± 0.3 kcal/mol						
B1					-66.5 ± 0.6 kcal/mol			
Ac-RIPSYRYRYQRRSRSSSRSTE-NH2 [long stargazin peptide pStg(long)]						26.4 ± 1.2 µM	-20.2 ± 0.2 kcal/mol	
Ac-MPGCFRMR-NH2 [GKAP repeat 5 peptide]					-8.2 ± 0.3 kcal/mol			2390 ± 314 µM
Ac-TSPKFRSR-NH2 [GKAP repeat 4 peptide]					-10.9 ± 0.4 kcal/mol	763 ± 10 µM	-6.8 ± 0.1 kcal/mol	714 ± 19 µM
Ac-RIPSYRYR-NH2 [stargazin peptide pStg(wt)]					-13.1 ± 0.1 kcal/mol	80 ± 4 µM	-12 ± 0.2 kcal/mol	33.6 ± 1.1 µM
Ac-TSPKFRSRNESYMRAMST-NH2 [long GKAP repeat 4 peptide]					-7.2 ± 0.2 kcal/mol	391 ± 18 µM	-6.8 ± 0.2 kcal/mol	426 ± 12 µM
